In ChEMBL document CHEMBL1275434, “In vitro evaluation of CBR-2092, a novel rifamycin-quinolone hybrid antibiotic: studies of the mode of action in Staphylococcus aureus” (Antimicrob Agents Chemother, 2008):
≈ marks a conversion by molar mass, not a printed value. Calls of active or inactive are those of the source. The rule behind the calls is not given here.

Tests used:
Staphylococcus aureus [1] = assay: Antimicrobial activity against Staphylococcus aureus CB370 harboring rifampin-resistant rpoB H481Y mutant gene by broth microdilution method; format: functional
Procedure, shortened: (§1)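 CLSI broth microdilution MIC in cation-adjusted Mueller-Hinton (MHII) broth supplemented with 0.002% (vol/vol) polysorbate 80, included to limit compound loss to plastic surfaces.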

Staphylococcus aureus [2] = assay: Antimicrobial activity against Staphylococcus aureus CB809 harboring rpoB H481Y and parC S80F mutant genes by broth microdilution method
Staphylococcus aureus [3] = assay: Antimicrobial activity against Staphylococcus aureus CB811 harboring quinolone-resistant gyrA S84L mutant gene by broth microdilution method; format: functional; procedure, shortened: as §1
Staphylococcus aureus [4] = assay: Antimicrobial activity against Staphylococcus aureus CB815 harboring rpoB H481Y, gyrA S84L and parC S80F mutant genes by broth microdilution method
Staphylococcus aureus [5] = assay: Antimicrobial activity against Staphylococcus aureus CB814 harboring fluoroquinolone-resistant gyrA S84L and parC S80F mutant genes by broth microdilution method; format: functional; procedure, shortened: as §1
Staphylococcus aureus [6] = assay: Antimicrobial activity against Staphylococcus aureus CB812 harboring rpo B H481Y and gyrA S84L mutant genes by broth microdilution method; format: functional; procedure, shortened: as §1
Staphylococcus aureus [7] = assay: Antimicrobial activity against Staphylococcus aureus CB190 by broth microdilution method; format: functional
Staphylococcus aureus [8] = assay: Antimicrobial activity against Staphylococcus aureus CB808 harboring quinolone-resistant parC S80F mutant gene by broth microdilution method; format: functional; procedure, shortened: as §1
Staphylococcus aureus [9] = assay: Antimicrobial activity against Staphylococcus aureus CB1952 harboring rpoB S486L, gyrA […], gyrA E88Q, gyrA G532S, parC S80F, parC E84L mutant genes selected after CBR-2092 exposure for 21 days; format: functional; settings: CB1952, 504 h
Staphylococcus aureus [10] = assay: Antimicrobial activity against rifampin-sensitive Staphylococcus aureus CB190 harboring rpoB E473 mutant gene by broth microdilution method; format: functional; procedure, shortened: as §1
Staphylococcus aureus [11] = assay: Antimicrobial activity against rifampin-sensitive Staphylococcus aureus CB190 harboring rpoB D471Y mutant gene by broth microdilution method; format: functional; procedure, shortened: as §1
Staphylococcus aureus [12] = assay: Inhibition of protein synthesis in quinolone-resistant Staphylococcus aureus CB814 harboring gyrA S84L and parC S80F mutant genes assessed as decrease in L-[3,4,5-3H]leucine incorporation at 0.032 ug/ml; format: functional, organism-based
Procedure, shortened: (§2)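 Time-course radiolabel incorporation in S. aureus cultures with test agent. Precursors: [methyl-3H]thymidine (DNA), [5,6-3H]uridine (RNA), L-[3,4,5-3H]leucine (protein), [2,3-3H]D-alanine (cell wall). At each time point, incorporation with agent is expressed relative to the DMSO-treated control culture as percent incorporation. Time-zero incorporation is set to 100%.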

Staphylococcus aureus [13] = assay: Antimicrobial activity against Staphylococcus aureus CB370 harboring rpoB H481Y mutant gene; format: functional
Staphylococcus aureus [14] = assay: Antimicrobial activity against rifampin-sensitive Staphylococcus aureus CB190 harboring rpoB D471G mutant gene by broth microdilution method; format: functional; procedure, shortened: as §1
Staphylococcus aureus [15] = assay: Inhibition of DNA synthesis in Staphylococcus aureus CB190 assessed as decrease in [methyl-3H]thymidine incorporation at 0.032 ug/ml; format: functional, organism-based
Staphylococcus aureus [16] = assay: Inhibition of DNA synthesis in rifamycin-resistant Staphylococcus aureus CB370 harboring rpoB H481Y mutant gene assessed as [methyl-3H]thymidine incorporation at 0.032 ug/ml; format: functional, organism-based
Procedure, shortened: (§3)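 Macromolecular synthesis time course in S. aureus, measuring incorporation of [methyl-3H]thymidine (DNA), [5,6-3H]uridine (RNA) or [2,3-3H]D-alanine (cell wall). At each time point, incorporation is expressed as percent of the DMSO-treated control culture. Incorporation at time zero is set to 100%.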

Staphylococcus aureus [17] = assay: Antimicrobial activity against Staphylococcus aureus CB1947 harboring rpoB H481Y, gyrA S84L, E697 deficient gyrA, parC G167V mutant genes selected after CBR-2092 exposure for 20 days; settings: CB1947, 480 h
Staphylococcus aureus [18] = assay: Antimicrobial activity against rifampin-sensitive Staphylococcus aureus CB190 harboring rpo BH481D mutant gene by broth microdilution method; format: functional; procedure, shortened: as §1
Staphylococcus aureus [19] = assay: Inhibition of protein synthesis in Staphylococcus aureus CB190 assessed as decrease in L-[3,4,5-3H]leucine incorporation at 0.032 ug/ml; format: functional, organism-based
Staphylococcus aureus [20] = assay: Inhibition of DNA synthesis in quinolone-resistant Staphylococcus aureus CB814 harboring gyrA S84L and parC S80F mutant genes assessed as decrease in [methyl-3H]thymidine incorporation at 0.032 ug/ml; format: functional, organism-based; procedure, shortened: as §3
Staphylococcus aureus [21] = assay: Antimicrobial activity against rifampin-sensitive Staphylococcus aureus CB190 harboring rpoB H481N mutant gene by broth microdilution method; format: functional; procedure, shortened: as §1
Staphylococcus aureus [22] = assay: Antimicrobial activity against Staphylococcus aureus CB815 harboring rpoB H481Y, gyrA […] and parC S80F mutant genes; format: functional
Staphylococcus aureus [23] = assay: Antimicrobial activity against rifampin-sensitive Staphylococcus aureus CB190 harboring rpoB N474K mutant gene by broth microdilution method; format: functional; procedure, shortened: as §1
Staphylococcus aureus [24] = assay: Antimicrobial activity against rifampin-sensitive Staphylococcus aureus CB190 harboring rpoB Q468L mutant gene by broth microdilution method; format: functional; procedure, shortened: as §1
Staphylococcus aureus [25] = assay: Inhibition of cell wall synthesis in quinolone-resistant Staphylococcus aureus CB814 harboring gyrA S84L and parC S80F mutant genes assessed as decrease in [2,3-3H]D-alanine incorporation at 0.032 ug/ml; format: functional, organism-based; procedure, shortened: as §3
Staphylococcus aureus [26] = assay: Antimicrobial activity against rifampin-sensitive Staphylococcus aureus CB190 by broth microdilution method; format: functional; procedure, shortened: as §1
Staphylococcus aureus [27] = assay: Antimicrobial activity against Staphylococcus aureus CB1954 harboring rpoB H481Y, gyrA S84L, K809 deficient gyrA, parC S80F, parC A523D mutant genes selected after CBR-2092 exposure for 7 days; format: functional; settings: CB1954, 168 h; procedure, shortened: as §1
Staphylococcus aureus [28] = assay: Antimicrobial activity against rifampin-sensitive Staphylococcus aureus CB190 harboring rpoB H481Y mutant gene by broth microdilution method; format: functional; procedure, shortened: as §1
Staphylococcus aureus [29] = assay: Antimicrobial activity against Staphylococcus aureus CB1953 harboring rpoB H481Y, gyrA S84L, gyrA V598I, parC S80F, parC R570H mutant genes selected after CBR-2092 exposure for 7 days; format: functional; settings: CB1953, 168 h
Staphylococcus aureus [30] = assay: Inhibition of protein synthesis in rifamycin-resistant Staphylococcus aureus CB370 harboring rpoB H481Y mutant gene assessed as L-[3,4,5-3H]leucine incorporation at 0.032 ug/ml; format: functional, organism-based; procedure, shortened: as §2
Staphylococcus aureus [31] = assay: Antimicrobial activity against Staphylococcus aureus CB814 harboring […] and parC S80F mutant genes; format: functional
Staphylococcus aureus [32] = assay: Antimicrobial activity against rifampin-sensitive Staphylococcus aureus CB190 harboring rpoB H472 mutant gene by broth microdilution method; format: functional; procedure, shortened: as §1
[33] = Inhibition of Staphylococcus aureus RpoB H481Y mutant
Procedure, shortened: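 Recombinant S. aureus σA RNA polymerase holoenzyme carrying RpoB H481Y. Single-round transcription of the pGL2B-T7A1-G-less template. The 272-nt G-less RNA product is quantified by gel electrophoresis. IC50 is the concentration that inhibits 50% of product formed without inhibitor.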

Staphylococcus aureus [34] = assay: Antimicrobial activity against rifampin-sensitive Staphylococcus aureus CB190 harboring rpoB A477V mutant gene by broth microdilution method; format: functional; procedure, shortened: as §1
Staphylococcus aureus [35] = assay: Inhibition of cell wall synthesis in rifamycin-resistant Staphylococcus aureus CB370 harboring rpoB H481Y mutant gene assessed as [2,3-3H]D-alanine incorporation at 0.032 ug/ml; format: functional, organism-based; procedure, shortened: as §3
Staphylococcus aureus [36] = assay: Inhibition of RNA synthesis in quinolone-resistant Staphylococcus aureus CB814 harboring gyrA S84L and parC S80F mutant genes assessed as decrease in [5,6-3H]uridine incorporation at 0.032 ug/ml; format: functional, organism-based; procedure, shortened: as §3
Staphylococcus aureus [37] = assay: Inhibition of RNA synthesis in rifamycin-resistant Staphylococcus aureus CB370 harboring rpoB H481Y mutant gene assessed as [5,6-3H]uridine incorporation at 0.032 ug/ml; format: functional, organism-based; procedure, shortened: as §3
[38] = Inhibition of Staphylococcus aureus wild-type RNA polymerase RpoB
Procedure, shortened: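 Recombinant S. aureus σA RNA polymerase holoenzyme in a single-round transcription assay using the pGL2B-T7A1-G-less template. The 272-nucleotide G-less RNA product was quantified by gel electrophoresis. IC50 is the concentration halving the product formed without test agent.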

Staphylococcus aureus [39] = assay: Antimicrobial activity against Staphylococcus aureus CB1884; format: functional
Staphylococcus aureus [40] = assay: Antimicrobial activity against rifampin-sensitive Staphylococcus aureus CB190 harboring rpoB Q468K mutant gene by broth microdilution method; format: functional; procedure, shortened: as §1
Staphylococcus aureus [41] = assay: Inhibition of RNA synthesis in Staphylococcus aureus CB190 assessed as decrease in [5,6-3H]uridine incorporation at 0.032 ug/ml; format: functional, organism-based
Staphylococcus aureus [42] = assay: Antimicrobial activity against Staphylococcus aureus CB1887 harboring rpoB R484H, L520 deficient gyrA, […], R236 duplicated parC and parC H103Y mutant genes selected after ABT-719 exposure for 20 days; format: functional; settings: CB1887, 480 h
Staphylococcus aureus [43] = assay: Inhibition of cell wall synthesis in Staphylococcus aureus CB190 assessed as decrease in [2,3-3H]D-alanine incorporation at 0.032 ug/ml; format: functional, organism-based

C[C@H]1COc2c(N3CCN(C)CC3)c(F)cc3c(=O)c(C(=O)O)cn1c23.C[C@H]1COc2c(N3CCN(C)CC3)c(F)cc3c(=O)c(C(=O)O)cn1c23.O [LEVOFLOXACIN]
MIC (Staphylococcus aureus [1]): 0.25 µg/mL
MIC (Staphylococcus aureus [2]): 1 µg/mL
MIC (Staphylococcus aureus [3]): 0.25 µg/mL
MIC (Staphylococcus aureus [4]): 8 µg/mL
MIC (Staphylococcus aureus [5]): 8 µg/mL
MIC (Staphylococcus aureus [6]): 0.25 µg/mL
MIC (Staphylococcus aureus [7]): 0.25 µg/mL
MIC (Staphylococcus aureus [8]): 1 µg/mL

CO[C@H]1/C=C/O[C@@]2(C)Oc3c(C)c(O)c4c(O)c(c(/C=N/N5CCN(C)CC5)c(O)c4c3C2=O)NC(=O)/C(C)=C\C=C\[C@H](C)[C@H](O)[C@@H](C)[C@@H](O)[C@@H](C)[C@H](OC(C)=O)[C@@H]1C [RIFAMPIN]
MIC (Staphylococcus aureus [1]): > 250 µg/mL
MIC (Staphylococcus aureus [9]): > 250 µg/mL
MIC (Staphylococcus aureus [2]): > 250 µg/mL
MIC (Staphylococcus aureus [10]): 8 µg/mL (≈ 9.72 µM)
MIC (Staphylococcus aureus [11]): 16 µg/mL (≈ 19.4 µM)
Activity (Staphylococcus aureus [12]): Active
MIC (Staphylococcus aureus [13]): > 250 µg/mL
MIC (Staphylococcus aureus [14]): 0.25 µg/mL (≈ 0.304 µM)
Activity (Staphylococcus aureus [15]): Active
Activity (Staphylococcus aureus [16]): inactive
MIC (Staphylococcus aureus [17]): > 250 µg/mL
MIC (Staphylococcus aureus [18]): > 64 µg/mL
Activity (Staphylococcus aureus [19]): Active
Activity (Staphylococcus aureus [20]): Active
MIC (Staphylococcus aureus [3]): 0.008 µg/mL (≈ 0.00972 µM)
MIC (Staphylococcus aureus [21]): 2 µg/mL (≈ 2.43 µM)
MIC (Staphylococcus aureus [22]): > 125 µg/mL
MIC (Staphylococcus aureus [23]): 2 µg/mL (≈ 2.43 µM)
MIC (Staphylococcus aureus [24]): > 64 µg/mL
Activity (Staphylococcus aureus [25]): Active
MIC (Staphylococcus aureus [4]): > 250 µg/mL
MIC (Staphylococcus aureus [5]): 0.008 µg/mL (≈ 0.00972 µM)
MIC (Staphylococcus aureus [26]): 0.008 µg/mL (≈ 0.00972 µM)
MIC (Staphylococcus aureus [27]): > 125 µg/mL
MIC (Staphylococcus aureus [28]): > 64 µg/mL
MIC (Staphylococcus aureus [29]): > 125 µg/mL
Activity (Staphylococcus aureus [30]): inactive
MIC (Staphylococcus aureus [31]): 0.008 µg/mL (≈ 0.00972 µM)
MIC (Staphylococcus aureus [32]): 32 µg/mL (≈ 38.9 µM)
IC50 [33]: > 25000 nM
MIC (Staphylococcus aureus [34]): 1 µg/mL (≈ 1.22 µM)
Activity (Staphylococcus aureus [35]): inactive
Activity (Staphylococcus aureus [36]): Active
Activity (Staphylococcus aureus [37]): inactive
IC50 [38]: 15 nM
MIC (Staphylococcus aureus [39]): > 250 µg/mL
MIC (Staphylococcus aureus [6]): > 250 µg/mL
MIC (Staphylococcus aureus [40]): > 64 µg/mL
Activity (Staphylococcus aureus [41]): Active
MIC (Staphylococcus aureus [42]): > 250 µg/mL
MIC (Staphylococcus aureus [7]): 0.008 µg/mL (≈ 0.00972 µM)
Activity (Staphylococcus aureus [43]): Active
MIC (Staphylococcus aureus [8]): 0.008 µg/mL (≈ 0.00972 µM)
